Results reported in ChEMBL document CHEMBL1129428 (J Med Chem, 1996).
One block for each compound: values may come before it.

Columns and labels:
[1] = Partition coefficient (logP); assay type: physicochemical; conditions: octanol/water
Outline: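 Partition between 1-octanol and buffer at pH 7.4, with solutions prepared in 1-octanol before buffer is added. Quantified by UV, using λmax and ε values measured in 1-octanol.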

Mus musculus [2] = experiment: Anticonvulsant activity after intraperitoneal injection into mice by using MES screen test after 0.5 hr; assay type: functional
Mus musculus [3] = experiment: Anticonvulsant activity after intraperitoneal injection into mice measured in a maximal electroshock scree (MES) screen; assay type: functional
Mus musculus [4] = experiment: Anticonvulsant activity after intraperitoneal injection into mice by using scPTZ screen test after 4 hr; assay type: functional
Mus musculus [5] = experiment: Compound was tested for toxicity after intraperitoneal injection into mice by using toxicity screen test after 4 hr; assay type: organism-based; conditions: in vivo, ip
Outline: (§1)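 Mice injected intraperitoneally at 30, 100 and 300 mg/kg and examined 0.5 and 4 h afterwards. Each entry is the minimum dose giving activity (MES protection, scPTZ protection, or rotorod failure for neurotoxicity) in half or more of the mice. Activity is called absent if nothing occurs at 300 mg/kg.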

Rattus norvegicus [6] = experiment: Compound was tested for anticonvulsant activity after Oral Administration into Rats by using MES screen test after 4h,dose 30 mg/kg; No activity was demonstarted; assay type: functional, organism-based; set-up: dose 30 mg/kg
Outline: (§2)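 Rats received the compound orally. […] Rats were tested in the MES screen at 0.25, 0.5, 1, 2 and 4 h. Each value is the number of rats protected out of 4. The test followed NINDS procedures.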

Rattus norvegicus [7] = experiment: Compound was tested for anticonvulsant activity after Oral Administration into Rats by using MES screen test after 0.25h,dose 30 mg/kg; No activity was demonstarted; assay type: functional, organism-based; set-up: dose 30 mg/kg; outline: as §2
Rattus norvegicus [8] = experiment: Compound was tested for anticonvulsant activity after Oral Administration into Rats by using MES screen test after 2h,dose 30 mg/kg; No activity was demonstarted; assay type: functional, organism-based; set-up: dose 30 mg/kg; outline: as §2
Rattus norvegicus [9] = experiment: Compound was tested for anticonvulsant activity after Oral Administration into Rats by using MES screen test after 0.5h,dose 30 mg/kg; No activity was demonstarted; assay type: functional, organism-based; set-up: dose 30 mg/kg; outline: as §2
Rattus norvegicus [10] = experiment: Compound was tested for anticonvulsant activity after Oral Administration into Rats by using MES screen test after 1h,dose 30 mg/kg; No activity was demonstarted; assay type: functional, organism-based; set-up: dose 30 mg/kg; outline: as §2
Mus musculus [11] = experiment: Anticonvulsant activity after intraperitoneal injection into mice by using scPTZ screen after 0.5 hr; assay type: functional
Mus musculus [12] = experiment: Toxicity after intraperitoneal injection into mice by using toxicity screen test after 0.5 hr; assay type: organism-based; conditions: in vivo, ip; outline: as §1
Rattus norvegicus [13] = experiment: Compound was tested for anticonvulsant activity after Oral Administration into Rats by using MES screen test after 4h,dose 12.5 mg/kg; number of rats out of four which were protected; assay type: functional; outline: as §2
Rattus norvegicus [14] = experiment: Compound was tested for anticonvulsant activity after Oral Administration into Rats by using MES screen test after 0.25h,dose 12.5 mg/kg; number of rats out of four which were protected; assay type: functional; outline: as §2
Rattus norvegicus [15] = experiment: Anticonvulsant activity after oral administration into rats; assay type: functional; set-up: concentration or dose not given beside the values
Rattus norvegicus [16] = experiment: Compound was tested for anticonvulsant activity after Oral Administration into Rats by using MES screen test after 1h,dose 12.5 mg/kg; number of rats out of four which were protected; assay type: functional; outline: as §2
Rattus norvegicus [17] = experiment: Compound was tested for anticonvulsant activity after Oral Administration into rat by using MES screen test after 0.5 hr; assay type: functional
Outline: (§3)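 Rats dosed orally, typically at 50 mg/kg first, then mostly 12.5 mg/kg (some compounds at 30 mg/kg), and tested by maximal electroshock. Four rats per compound, scored at 0.25, 0.5, 1, 2 and 4 h as the number of rats protected out of 4.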

[18] = Compound was tested for toxicity after oral administration in rat by using neurotoxicity screen test after 2 hr; assay type: organism-based; conditions: in vivo
Outline: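 Rat neurotoxicity after oral dosing, observed at 0.25, 0.5, 1, 2, 4, 6, 8 and 24 h (8 h omitted for one compound).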

[19] = Protection index = TD50/ED50 (MES); assay type: ADME, organism-based; conditions: rat, in vivo; read-out: PI
Rattus norvegicus [20] = experiment: Compound was tested for anticonvulsant activity after Oral Administration into Rats by using MES screen test after 2h,dose 12.5 mg/kg; number of rats out of four which were protected; assay type: functional; outline: as §2
Rattus norvegicus [21] = experiment: Compound was tested for anticonvulsant activity after Oral Administration into Rats by using MES screen test after 4h,dose 30 mg/kg; number of rats out of four which were protected; assay type: functional; outline: as §2
Rattus norvegicus [22] = experiment: Compound was tested for anticonvulsant activity after Oral Administration into Rats by using MES screen test after 2h,dose 30 mg/kg; number of rats out of four which were protected; assay type: functional; outline: as §2
Rattus norvegicus [23] = experiment: Compound was tested for anticonvulsant activity after Oral Administration into Rats by using MES screen test after 0.5h,dose 30 mg/kg; number of rats out of four which were protected; assay type: functional; outline: as §2
Rattus norvegicus [24] = experiment: Compound was tested for anticonvulsant activity after Oral Administration into Rats by using MES screen test after 1h,dose 30 mg/kg; number of rats out of four which were protected; assay type: functional; outline: as §2
Rattus norvegicus [25] = experiment: Compound was tested for anticonvulsant activity after Oral Administration into rat by using MES screen test after 1 hr; assay type: functional; outline: as §3
Rattus norvegicus [26] = experiment: Compound was tested for anticonvulsant activity after Oral Administration into Rats by using MES screen test after 0.25h,dose 30 mg/kg; number of rats out of four which were protected; assay type: functional; outline: as §2
Rattus norvegicus [27] = experiment: Compound was tested for anticonvulsant activity after Oral Administration into Rats by using MES screen test after 4h,dose 50 mg/kg; number of rats out of four which were protected; assay type: functional; outline: as §2
Rattus norvegicus [28] = experiment: Compound was tested for anticonvulsant activity after Oral Administration into Rats by using MES screen test after 2h,dose 50 mg/kg; number of rats out of four which were protected; assay type: functional; outline: as §2
Rattus norvegicus [29] = experiment: Compound was tested for anticonvulsant activity after Oral Administration into Rats by using MES screen test after 0.25h,dose 50 mg/kg; number of rats out of four which were protected; assay type: functional; outline: as §2
Rattus norvegicus [30] = experiment: Compound was tested for anticonvulsant activity after Oral Administration into Rats by using MES screen test after 0.5h,dose 50 mg/kg; number of rats out of four which were protected; assay type: functional; outline: as §2
Rattus norvegicus [31] = experiment: Compound was tested for anticonvulsant activity after Oral Administration into Rats by using MES screen test after 1 hr, dose 50 mg/kg; number of rats out of four which were protected; assay type: functional; outline: as §2

logP [1]: 2.06
Compound: NNC(=O)N/N=C/c1ccc(Oc2ccc(F)cc2)cc1
Dose (Mus musculus [2]): 300 mg/kg
Dose (Mus musculus [3]): 100 mg/kg
Dose (Mus musculus [4]): 300 mg/kg
Dose (Mus musculus [5]): 300 mg/kg
Activity (Rattus norvegicus [6]): No activity
Activity (Rattus norvegicus [7]): No activity
Activity (Rattus norvegicus [8]): No activity
Activity (Rattus norvegicus [9]): No activity
Activity (Rattus norvegicus [10]): No activity

logP [1]: 1.96
Compound: CC(=O)N/N=C/c1ccc(Oc2ccc(F)cc2)cc1
Dose (Mus musculus [2]): 30 mg/kg
Dose (Mus musculus [3]): 30 mg/kg
Dose (Mus musculus [11]): 100 mg/kg
Dose (Mus musculus [4]): 100 mg/kg
Dose (Mus musculus [12]): 100 mg/kg
Dose (Mus musculus [5]): 100 mg/kg
Activity (Rattus norvegicus [13]): 1
Activity (Rattus norvegicus [14]): 1
Activity (Rattus norvegicus [15]): 4
Activity (Rattus norvegicus [16]): 2
ED50 (Rattus norvegicus [17]): 18.7 mg/kg
TD50 at 2 h [18]: > 125 mg/kg
selectivity ratio [19]: > 6.7
Activity (Rattus norvegicus [20]): 2

Compound: C/C(=N/NC(N)=O)c1ccc(Sc2ccccc2)cc1
Dose (Mus musculus [2]): 100 mg/kg
Dose (Mus musculus [3]): 100 mg/kg
Dose (Mus musculus [11]): 300 mg/kg
Activity (Rattus norvegicus [21]): 4
Activity (Rattus norvegicus [7]): No activity
Activity (Rattus norvegicus [22]): 4
Activity (Rattus norvegicus [23]): 4
Activity (Rattus norvegicus [24]): 4
ED50 (Rattus norvegicus [25]): 16.6 mg/kg

Compound: CC/C(=N/NC(N)=O)c1ccc(Oc2ccccc2)cc1
Dose (Mus musculus [2]): 30 mg/kg
Dose (Mus musculus [3]): 100 mg/kg
Dose (Mus musculus [12]): 100 mg/kg
Dose (Mus musculus [5]): 100 mg/kg
Activity (Rattus norvegicus [6]): No activity
Activity (Rattus norvegicus [26]): 1
Activity (Rattus norvegicus [22]): 3
Activity (Rattus norvegicus [23]): 4
Activity (Rattus norvegicus [24]): 3
ED50 (Rattus norvegicus [17]): 23.1 mg/kg

Compound: O=CN/N=C/c1ccc(Sc2ccc(F)cc2)cc1
Dose (Mus musculus [2]): 100 mg/kg
Dose (Mus musculus [3]): 100 mg/kg
Dose (Mus musculus [4]): 300 mg/kg
Dose (Mus musculus [5]): 300 mg/kg
Activity (Rattus norvegicus [21]): 1
Activity (Rattus norvegicus [26]): 1
Activity (Rattus norvegicus [8]): No activity
Activity (Rattus norvegicus [9]): No activity
Activity (Rattus norvegicus [10]): No activity

Compound: NC(=O)N/N=C/c1ccc(Oc2ccc(Br)cc2)cc1
Dose (Mus musculus [2]): 30 mg/kg
Dose (Mus musculus [3]): 30 mg/kg
Dose (Mus musculus [12]): 300 mg/kg
Dose (Mus musculus [5]): 30 mg/kg
Activity (Rattus norvegicus [27]): 4
Activity (Rattus norvegicus [28]): 4
Activity (Rattus norvegicus [29]): 1
Activity (Rattus norvegicus [30]): 4
Activity (Rattus norvegicus [31]): 4
